# Screening data from PubChem.
# Ecoli rRNA inh: reduced GFP signal of wild-type E. coli, primary screen, bacterial rRNA inhibitor project, GFP/RFP fluorescence, OD600, single point; E. coli WT GFP vs humanized-ribosome RFP mutants, 24 h; stronger effect = lower value; DMSO median 0, no signal -100; 350,000 compounds, 1.6% hits; GFP signal change (wild-type ribosome), % (no concentration beside the values);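 active means significant combined selectivity score with lowered wild-type GFP, culture density cut under 30%, mutant RFP and density less affected; inactive means any of these conditions unmet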
# HIV Env fusion: inhibitors of HIV-1 Env-driven cell-cell fusion, primary screen, HeLa-JRFL effector, CEM21 target cells, luciferase. inhibition, % at 12.3 µM. 360,000 compounds, 1.1% hits;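 active means mean replicate inhibition score of at least 50 and every replicate individually at or above 50; inconclusive means only one of the two criteria met; inactive means mean below 50 and not all replicates reaching 50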;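 further: 0% = plate neutral controls and 100% = maraviroc near 300 nM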
# miR-122 sensor: miR-122 Renilla sensor signal increase in Huh7, primary screen, miR-122 inhibitor project, cell-based, single point, plate reader; Huh7 miR-122 Renilla luciferase sensor, 48 h; neutral wells = 0, positive control = 100; activation (reporter increase), % at 12.5 µM; 340,000 compounds, 0.3% hits;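 active means mean replicate activation score at least 90 and every replicate individually at or above 90; inconclusive means only one of the two criteria met; inactive means neither criterion met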;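 further: higher luciferase means less miR-122 activity so hits act as miR-122 inhibitors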
# Cneo AK release: Cryptococcus neoformans cell lysis inducers, primary screen, AK release luminescence, single concentration; C. neoformans lysis, adenylate kinase release luminescence, 4 h; normalised: neutral wells 0, clomiphene wells 100; lysis activity, % at 15 µM; 360,000 compounds, 0.2% hits; AID 651654, 2012;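 active means mean lysis activity across replicates of at least 80%, whatever share of replicates individually reach that level; inactive means mean lysis activity below 80%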
#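 Schedule: static 4 h at 37 °C with compound, 1 h detection; system: C. neoformans cells; benchmarks: Clomiphene as positive control; buffer or medium: fresh YPD medium; measure: luminescence rise reflecting yeast cell lysis; measured by: luminescent adenylate kinase detection reagent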
# CFTR F508del cor: F508del CFTR correction, initial screen, CFBE line, single point | activity (quench increase), % at 7.58 µM | CFBE cells, YFP halide quenching; stimulated with forskolin plus potentiator P3; % fluorescence drop versus neutral controls | AID 720511, 2013 | 350,000 compounds, 0.36% hits;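 active means mean added fluorescence quench of at least 8% versus neutral control, with both replicates also reaching 8%; inconclusive means only one of the mean or replicate conditions met; inactive means mean below 8% and not both replicates reaching 8%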;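 further: cells transiently co-express mutant CFTR-F508del with the halide-sensitive YFP; corrector assay measuring rescue of mutant channel to the surface after 24 h compound exposure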
# GSIS activator: GLuc luminescence reporter in INS-1E cells, primary screen for activators of glucose-dependent secretion of insulin; INS-1E GLuc reporter insulin secretion, 2-3 h; activation, % at 16.6 µM; 370,000 compounds, 0.61% hits;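 active means lowest replicate activation of at least 40%, so every replicate reaches that level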;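 further: 0% = median of neutral control wells and 100% = median of IBMX positive control wells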
# * = called active by the depositor; i = inactive; ? = inconclusive; · = not tested or not shown; ! = a repeat was not active; [ ] = dose if it differs, or a comment. A selection: hits, their analogues and other compounds. The true share with any hit is near 3.1%.
SMILES,Ecoli rRNA inh,HIV Env fusion,miR-122 sensor,Cneo AK release,CFTR F508del cor,GSIS activator
CC1(Cc2cccc(F)c2)C(=O)Nc2ccc(OC(F)(F)F)cc21 (centres undefined),-8,35,-3,0,-1,-18
O=C(C1CCC1)N1CCc2cc(S(=O)(=O)NCc3ccco3)ccc21,·,·,177*,-1,·,·
COc1ccc(NC(=O)CNCc2cccs2)c(OC)c1,2,2,·,-3,1,8
COc1ccccc1S(=O)(=O)N1CC[C@@H]2[C@H]1c1cc(-c3cccc(C#N)c3)ccc1N[C@@H]2CO,-13,·,-7[16.7 µM],-7,1,-2
CC(C)c1cc(C(C)C)n2nc(N)nc2n1,4,0,0,0,5,89*
O=C(NCCN1CCCCC1)[C@@H]1N[C@@H]2c3ccc(-c4ccncc4)c(=O)n3C[C@@H]2[C@H]1CO,2,·,35[16.7 µM],103*,-2,17
CO[C@@H]1CN(C)C(=O)c2ccc(NC(=O)c3ccccc3F)cc2OC[C@H](C)NC[C@@H]1C,3,11[16.7 µM],-18[16.7 µM],0,-1,2
CCC(C)N(C(=O)COC(=O)c1cc([N+](=O)[O-])ccc1N)C1CCS(=O)(=O)C1 (centres undefined),20,70*,-11,3,-1,-3
CCS(=O)(=O)NCC[C@H]1CC[C@H](NS(=O)(=O)c2cccc(F)c2)[C@H](CO)O1,-1,-7[16.7 µM],·,110*,-1,2
C#CC[N+](C)(C)CC#Cc1ccccc1,21,0,·,·,2,29
C[C@@H]1CCCCO[C@@H](CN(C)S(=O)(=O)c2ccc(F)cc2)[C@H](C)CN([C@H](C)CO)C(=O)c2cc(NC(=O)Nc3ccc(C(F)(F)F)cc3)ccc2O1,-3,68*[16.7 µM],1[16.7 µM],-19,5,28
CC1CC(Nc2ccccc2)c2ccccc2N1C(=O)c1ccco1 (centres undefined),-28*,-28,28,-1,2,-16
C[C@@H]1CN([C@@H](C)CO)S(=O)(=O)c2ccc(-c3cccc(C(=O)N(C)C)c3)cc2O[C@H]1CN(C)Cc1ccc2c(c1)OCO2,0,-27[16.7 µM],12[16.7 µM],-1,-1,-26
C[C@@H]1CN([C@@H](C)CO)C(=O)c2cccc(NC(=O)c3ccncc3)c2O[C@@H]1CN(C)Cc1ccc(-c2ccccc2)cc1,-19*!,-6,-3[16.7 µM],7,3,-8
N#Cc1cc(-c2ccccc2)nc(Oc2ccc(Cl)cc2)n1,·,?,·,·,·,-14
Cc1cc(C)c2sc(N(CCCN(C)C)C(=O)c3ccc(Br)s3)nc2c1,-8,-1,-13,8,1,-19
O=C(CNC(=S)N(Cc1ccccc1)Cc1ccccc1F)NCc1ccc(Cl)cc1,-27*,15,·,·,2,-17
CN1C(=O)S/C(=C\c2ccc(-n3cncn3)cc2)C1=O,-22*,-16,-20,-1,-3,-25
Cc1ccc(-c2[nH]c(-c3ccc(C(=O)O)cc3)nc2-c2ccccc2)cc1,-13,5,·,·,·,-12
Cc1ccc(-c2cc(C(=O)OC3CCOC3=O)c3ccccc3n2)c(C)c1 (centres undefined),-9,1,7,0,1,56
COc1nc(N)nc(NC(=O)c2cccs2)c1N=O,9,-84,-4,-1,11*,-16
COc1ccccc1C(=O)Nc1nc2ccccc2[nH]1,13,73*,5,-4,1,12
CC1(C)SC2c3ccccc3C(=O)N2[C@@H]1C(=O)NC1CC1 (some centres undefined),13,3,·,·,-1,42*
COc1ccc(NC(=O)c2nc(C)c(C3(C)CC(c4ccccc4)=NO3)s2)cc1 (centres undefined),-2,-303,10,-2,14*,-4
CCCCNS(=O)(=O)c1ccc2nc(SCC(=O)Nc3ccccc3Cl)[nH]c2c1,-46,-1,·,·,·,·
SMILES,Ecoli rRNA inh,HIV Env fusion,miR-122 sensor,Cneo AK release,CFTR F508del cor,GSIS activator
COc1ccc(C(=O)Nc2c(O)ccc3ccccc23)cc1,3,11,3,4,-3,9
CC(=O)N(C)C[C@H]1Oc2ccc(NS(C)(=O)=O)cc2CC(=O)N(C)C[C@H]1C,0,·,·,·,·,23
CCC(=O)N1CC2(C1)[C@H](c1ccc(-c3cccc(OC)c3)cc1)[C@@H](CO)N2C(C)=O,-1,·,·,·,1,-2
CC(C)CC#Cc1ccc2c(c1)O[C@H](CN(C)C(=O)c1cnccn1)[C@H](C)CN([C@@H](C)CO)S2(=O)=O,0,·,-36[16.7 µM],4,2,-14
COc1ccc(NC2=C(C(C)=O)C(c3ccc(OC)c(OC)c3)C(C(C)=O)C(C)(O)C2)cc1 (centres undefined),·,-9,-1,-18,·,-3
C[C@H]1CN([C@@H](C)CO)C(=O)c2cc(NS(=O)(=O)c3ccc(F)cc3)ccc2O[C@@H]1CN(C)Cc1ccc(-c2ccccc2)cc1,-2,·,5[16.7 µM],0,3,-38
Cc1noc(C)c1NC(=O)Nc1ccc2c(c1)C(=O)N([C@H](C)CO)C[C@@H](C)[C@@H](CN(C)CC1CCCCC1)OCCCC[C@H](C)O2,5,4[16.7 µM],-4[16.7 µM],43,-1,10
COC(=O)c1cc(-c2cccs2)nn1-c1ccccc1,-29*,10,·,·,1,44
COc1ccccc1CC1(C)C(=O)Nc2ccc(S(=O)(=O)NC3CCCCC3)cc21 (centres undefined),-1,56*,41,-2,5,-20
CC(=O)N(C)c1ccc(OCC(O)Cn2c(C)nc3ccccc32)cc1 (centres undefined),4,-11,·,·,-4,-15
CCCNC(=O)Nc1ccc2c(c1)C(=O)N(C)C[C@@H](OC)[C@@H](C)CN(C(=O)CC)[C@H](C)CO2,2,-4[16.7 µM],29[16.7 µM],91*,-1,-3
O=C(CCc1ccccc1)NCC(c1ccco1)N1CCc2ccccc21 (centres undefined),-31,38,·,1,14*,-27
Oc1ccc2ccccc2c1CNc1ccccc1,-13*,i,0,0,2,1
Cc1cccc(S(=O)(=O)C(C#N)c2nc3ccccc3nc2N2CCCC2)c1 (centres undefined),·,·,119*,-1,·,·
CCCCC[C@@H](/C=C/C1C(=O)C=C[C@H]1C/C=C\CCCC(=O)OC)OC(C)=O (some centres undefined),-23*,-313,-6,-3,-1,46*
Cc1ccc(C(=O)NCC(=O)Nc2cc(C)ccn2)cc1,3,-31,0,-1,1,-6
CC1=C(C(=O)NC2CCCCC2C)C2(CCC(C)CC2)OC1=O (centres undefined),5,-20,3,-1,9.9*,4
COc1ccc(C(=O)C=Cc2ccc3c(c2)OCO3)cc1OC,2,-9,·,·,2,-18
